From ChEMBL document CHEMBL4823331, “Identification of gp120 Residue His105 as a Novel Target for HIV-1 Neutralization by Small-Molecule CD4-Mimics” (ACS Med Chem Lett, 2021)

Tests used:
[1] = (§1) Inhibition of gp120 (His 105 residue) in HIV-1 BG505 infected in dog Cf2Th-CD4/CCR5 cells assessed as inhibition of viral entry incubated for 30 mins prior to infection and further incubated for 48 to 72 hrs in presence of firefly D-luciferin free acid and ATP by single-round infection luciferase assay; assay type: cell-based; details: Human immunodeficiency virus 1, BG505, Cf2Th-CD4/CCR5
In short: (§2)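 Cf2Th canine cells expressing CD4 and CCR5 were infected with the named HIV-1 strain in the presence of compound. IC50 was taken as the concentration giving 50% inhibition of viral infection, reported as mean ± SD. Groups were compared by one-tailed unpaired t test (N = 3).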

[2] = as §1, with “(Gln” for “(His”, “JR-FL” for “BG505”; assay type: cell-based; details: Human immunodeficiency virus 1, JR-FL; in short: as §2

With `CNCc1ccc2c(c1)[C@@H](CCCO)[C@H](CNC(=N)N)[C@H]2NC(=O)C(=O)Nc1ccc(Cl)c(F)c1` the IC50 [1] was 136 µM and the IC50 [2] was 8.25 µM.

`CNCc1ccc2c(c1)[C@@H](CCC(=O)CO)[C@H](CNC(=N)N)[C@H]2NC(=O)C(=O)Nc1ccc(Cl)c(F)c1` gave an IC50 [1] of 166 µM and an IC50 [2] of 4.97 µM.

With `CNCc1ccc2c(c1)[C@@H](CC[C@@H](O)CO)[C@H](CNC(=N)N)[C@H]2NC(=O)C(=O)Nc1ccc(Cl)c(F)c1` the IC50 [2] was 22 µM.

In the case of `CNCc1ccc2c(c1)[C@@H](CC[C@H](O)CO)[C@H](CNC(=N)N)[C@H]2NC(=O)C(=O)Nc1ccc(Cl)c(F)c1`, the IC50 [2] is reported as 17.7 µM.

In the case of `CNCc1ccc2c(c1)[C@H](NC(=O)C(=O)Nc1ccc(Cl)c(F)c1)[C@@H](CNC(=N)N)[C@@H]2CCCO`, the IC50 [1] is reported as 164 µM and the IC50 [2] is reported as 9.45 µM.

Compound `CNCc1ccc2c(c1)[C@H](NC(=O)C(=O)Nc1ccc(Cl)c(F)c1)[C@@H](CNC(=N)N)[C@@H]2CC[C@H](O)CO` has an IC50 [2] of 27.8 µM.

`CCCC[C@@H]1c2cc(CNC)ccc2[C@H](NC(=O)C(=O)Nc2ccc(Cl)c(F)c2)[C@H]1CNC(=N)N` showed an IC50 [2] of 32.5 µM.

With `CNCc1ccc2c(c1)C[C@H](CNC(=N)N)[C@H]2NC(=O)C(=O)Nc1ccc(Cl)c(F)c1` the IC50 [1] was 226 µM and the IC50 [2] was 9 µM.

In the case of `CNCc1ccc2c(c1)[C@@H](CCC(O)CO)[C@H](CNC(=N)N)[C@H]2NC(=O)C(=O)Nc1ccc(Cl)c(F)c1` (mixture of isomers), the IC50 [1] is reported as 130 µM and the IC50 [2] is reported as 8.29 µM.

Work on `C=CCC[C@@H]1c2cc(CNC)ccc2[C@H](NC(=O)C(=O)Nc2ccc(Cl)c(F)c2)[C@H]1CNC(=N)N` yielded an IC50 [1] of 106 µM and an IC50 [2] of 9.22 µM.

In the case of `C=CCC[C@@H]1c2ccc(CNC)cc2[C@H](NC(=O)C(=O)Nc2ccc(Cl)c(F)c2)[C@H]1CNC(=N)N`, the IC50 [1] is reported as greater than 100 µM and the IC50 [2] is reported as 16.2 µM.

With `CNCc1ccc2c(c1)[C@H](NC(=O)C(=O)Nc1ccc(Cl)c(F)c1)[C@@H](CNC(=N)N)[C@@H]2CCC(O)CO` (stereo not given in full) the IC50 [1] was greater than 300 µM and the IC50 [2] was 19.5 µM.
